Assay results from ChEMBL document CHEMBL1124929, “Indolo[2,1-a]isoquinolines. Syntheses, steroid hormone receptor binding affinities, and cytostatic activity” (1990).

How the values were obtained:
[1] = molecular target: T1, Androgen Receptor (Bos taurus) (UniProt Q5EM59); test: Relative binding affinity(RBA) for 50% displacement of [3H]mibolerone from Androgen receptor compared to testorone
T1 sequence (whole entry): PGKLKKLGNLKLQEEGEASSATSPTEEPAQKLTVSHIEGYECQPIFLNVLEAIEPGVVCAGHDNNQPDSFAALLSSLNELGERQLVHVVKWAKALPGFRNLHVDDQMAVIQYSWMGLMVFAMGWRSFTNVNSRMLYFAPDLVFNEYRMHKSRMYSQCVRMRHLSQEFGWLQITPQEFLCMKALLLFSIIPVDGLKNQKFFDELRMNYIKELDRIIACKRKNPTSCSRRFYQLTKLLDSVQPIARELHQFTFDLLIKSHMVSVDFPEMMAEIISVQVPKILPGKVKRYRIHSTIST
Outline: (§1)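 Receptor source was calf uterine cytosol (105000g supernatant, 3 mg/mL protein in assay). Buffers were Tris/EDTA pH 7.4, with NaN₃ for ER, molybdate/glycerol for AR, and sucrose for PR. Tracers were 1 nM [³H]estradiol, [³H]mibolerone or [³H]Org 2058. Incubation was at 0–4 °C for 16 h (ER) or 2 h (AR, PR), with 4–6 competitor concentrations. Nonspecific binding used 2 µM of the unlabeled hormone. Separation was by dextran-coated charcoal. RBA is the ratio of IC50 values for hormone and compound ×100, mean of two triplicate experiments.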

Bos taurus = organism: Bos taurus; test: Relative binding affinity(RBA) as ratio of progesterone and compound required to displace [3H]-org 2058 binding to Progesterone receptor by 50%; outline: as §1
[2] = molecular target: Estrogen receptor (Bos taurus) (UniProt Q9XSB5+P49884); test: Relative binding affinity(RBA) for 50% displacement of [3H]-estradiol from Estrogen receptor compared to 17-beta-estradiol; type: protein assay; outline: as §1
[3] = molecular target: T1, Androgen Receptor (Bos taurus); test: Relative binding affinities (RBA) for Androgen receptor (AR); outline: as §1
MCF7 [4] = test: Effect on hormone-dependent MCF-7 human breast cancer cell proliferation at 5x10E-6M; type: functional
Outline: (§2)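 Cells were plated at about 2 × 10⁴ per well in six-well dishes. MCF-7 cells were grown in modified improved MEM with 5% NCS, switched to charcoal-treated NCS two weeks before the test, and exposed for 5 days with a re-dose on day 4. MDA-MB 231 cells were grown in McCoy 5a with 10% NCS and exposed for 2 days. Compounds were given 1 day after plating in 0.1% DMSO, with DMSO-matched controls. Read-out was cell number as % T/C, mean of three experiments with six dishes.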

[5] = molecular target: T2, Estrogen receptor (Mus musculus) (UniProt O08537+P19785); test: (§3) Estrogenic activity in uterotrophic assay in immature mice at 250 ug subcutaneous dose; type: functional
Outline: (§4)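 Immature female NMRI mice, 20 days old, in groups of 6-10, were dosed sc once daily for three consecutive days. Compounds were given in PEG/0.9% saline 1:1; vehicle controls were included. Animals were killed 24 h after the last dose. Uteri were fixed in Bouin solution and the effect was taken as uterine dry weight (mg)/body weight (g) ×100, given as mean ± SD.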

[6] = molecular target: T2, Estrogen receptor (Mus musculus); test: Inhibition of 0.4 ug estrone-stimulated uterine growth in mice at 10.0 ug subcutaneous dose; type: functional
Outline: (§5)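 Immature 20-day-old female NMRI mice received sc injections on three consecutive days. Each injection held 0.4 µg estrone plus the compound in PEG/saline 1:1. […] Significance was tested by Mann-Whitney U test.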

[7] = molecular target: T2, Estrogen receptor (Mus musculus); test: (§6) Estrogenic activity in uterotrophic assay in immature mice at 10.0 ug subcutaneous dose; type: functional; outline: as §4
[8] = molecular target: T2, Estrogen receptor (Mus musculus); test: as §6; type: functional; outline: as §4; remark: listed apart in the source
[9] = molecular target: T2, Estrogen receptor (Mus musculus); test: Inhibition of 0.4 ug estrone-stimulated uterine growth in mice at 50.0 ug subcutaneous dose; type: functional; outline: as §5
MCF7 [10] = test: Effect on [3H]thymidine incorporation into MCF-7 human breast cancer cells at 1x10E-5 M; type: functional
Outline: (§7)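 Cells were seeded at ~2 × 10⁴ per well, treated from the next day in 0.1% DMSO, with DMSO controls. MCF-7 cells were held in charcoal-stripped NCS for 2 weeks, treated for 5 days and re-dosed on day 4. MDA-MB 231 cells were grown in McCoy 5a/10% NCS and treated for 2 days. At the end, 1 µCi [³H]thymidine per well was added for 2 h. Result is % T/C, mean of three experiments × six dishes.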

MCF7 [11] = test: Effect on [3H]thymidine incorporation into MCF-7 human breast cancer cells at 5x10E-6M; type: functional; outline: as §7
MDA-MB-231 [12] = test: Effect on [3H]thymidine incorporation into MDA-MB 231 human breast cancer cells at 5x10E-6M; type: functional; outline: as §7
[13] = molecular target: T2, Estrogen receptor (Mus musculus); test: (§8) Estrogenic activity in uterotrophic assay in immature mice at 50.0 ug subcutaneous dose; type: functional; outline: as §4
[14] = molecular target: T2, Estrogen receptor (Mus musculus); test: (§9) Estrogenic activity in uterotrophic assay in immature mice at 2 ug subcutaneous dose; type: functional; outline: as §4
MDA-MB-231 [15] = test: Cytostatic effect on hormone-independent MDA-MB 231 human breast cancer cell proliferation at 1x10E-5 M; type: functional; outline: as §2
MCF7 [16] = test: Effect on hormone-dependent MCF-7 human breast cancer cell proliferation at 1x10E-5 M; type: functional; outline: as §2
MDA-MB-231 [17] = test: Cytostatic effect on hormone-independent MDA-MB 231 human breast cancer cell proliferation at5x10E-6M; type: functional; outline: as §2
[18] = molecular target: T2, Estrogen receptor (Mus musculus); test: Inhibition of 0.4 ug estrone-stimulated uterine growth in mice at 250 ug subcutaneous dose; type: functional; outline: as §5
[19] = molecular target: T2, Estrogen receptor (Mus musculus); test: as §8; type: functional; outline: as §4; remark: listed apart in the source
MDA-MB-231 [20] = test: Effect on [3H]thymidine incorporation into MDA-MB 231 human breast cancer cells at 1x10E-5 M; type: functional; outline: as §7
[21] = molecular target: T2, Estrogen receptor (Mus musculus); test: as §3; type: functional; outline: as §4; remark: listed apart in the source
[22] = molecular target: T2, Estrogen receptor (Mus musculus); test: as §9; type: functional; outline: as §4; remark: listed apart in the source
MCF7 [23] = test: Effect on hormone-dependent MCF-7 human breast cancer cell proliferation at 1x10E-6M; type: functional; outline: as §2
[24] = molecular target: T2, Estrogen receptor (Mus musculus); test: Inhibition of 0.4 ug estrone-stimulated uterine growth in mice at 2 ug subcutaneous dose; type: functional; outline: as §5
MDA-MB-231 [25] = test: Cytostatic effect on hormone-independent MDA-MB 231 human breast cancer cell proliferation at 1x10E-6M; type: functional; outline: as §2
[26] = molecular target: T2, Estrogen receptor (Mus musculus); test: (§10) Estrogenic activity in uterotrophic assay in immature mice at 40.0 ug subcutaneous dose; type: functional; outline: as §4
[27] = molecular target: T2, Estrogen receptor (Mus musculus); test: as §10; type: functional; outline: as §4; remark: listed apart in the source
MCF7 [28] = test: Effect on [3H]thymidine incorporation into MCF-7 human breast cancer cells at 1x10E-6M; type: functional; outline: as §7
[29] = molecular target: T2, Estrogen receptor (Mus musculus); test: Estrogenic activity in uterotrophic assay in immature mice at 125 ug subcutaneous dose; type: functional; outline: as §4
[30] = molecular target: T2, Estrogen receptor (Mus musculus); test: Inhibition of 0.4 ug estrone-stimulated uterine growth in mice at 40.0 ug subcutaneous dose; type: functional; outline: as §5
MDA-MB-231 [31] = test: Effect on [3H]-thymidine incorporation into MDA-MB 231 human breast cancer cells at 1x10E-6M; type: functional; outline: as §7

T2 sequence (O08537 whole entry, looked up): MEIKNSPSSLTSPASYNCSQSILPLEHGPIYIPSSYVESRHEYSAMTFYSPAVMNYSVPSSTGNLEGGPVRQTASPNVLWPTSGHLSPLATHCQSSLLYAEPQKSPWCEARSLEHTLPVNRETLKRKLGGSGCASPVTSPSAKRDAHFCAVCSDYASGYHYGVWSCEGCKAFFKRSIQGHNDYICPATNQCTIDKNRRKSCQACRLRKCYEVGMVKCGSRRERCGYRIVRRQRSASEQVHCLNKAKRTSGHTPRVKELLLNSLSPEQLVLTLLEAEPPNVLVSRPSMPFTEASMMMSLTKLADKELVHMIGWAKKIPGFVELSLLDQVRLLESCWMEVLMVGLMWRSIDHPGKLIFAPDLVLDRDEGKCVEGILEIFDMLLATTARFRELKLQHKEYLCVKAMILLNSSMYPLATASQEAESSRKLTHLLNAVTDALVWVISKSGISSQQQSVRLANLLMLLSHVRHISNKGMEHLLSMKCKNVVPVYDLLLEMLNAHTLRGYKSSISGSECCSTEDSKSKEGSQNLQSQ
T2 sequence (P19785 whole entry, looked up): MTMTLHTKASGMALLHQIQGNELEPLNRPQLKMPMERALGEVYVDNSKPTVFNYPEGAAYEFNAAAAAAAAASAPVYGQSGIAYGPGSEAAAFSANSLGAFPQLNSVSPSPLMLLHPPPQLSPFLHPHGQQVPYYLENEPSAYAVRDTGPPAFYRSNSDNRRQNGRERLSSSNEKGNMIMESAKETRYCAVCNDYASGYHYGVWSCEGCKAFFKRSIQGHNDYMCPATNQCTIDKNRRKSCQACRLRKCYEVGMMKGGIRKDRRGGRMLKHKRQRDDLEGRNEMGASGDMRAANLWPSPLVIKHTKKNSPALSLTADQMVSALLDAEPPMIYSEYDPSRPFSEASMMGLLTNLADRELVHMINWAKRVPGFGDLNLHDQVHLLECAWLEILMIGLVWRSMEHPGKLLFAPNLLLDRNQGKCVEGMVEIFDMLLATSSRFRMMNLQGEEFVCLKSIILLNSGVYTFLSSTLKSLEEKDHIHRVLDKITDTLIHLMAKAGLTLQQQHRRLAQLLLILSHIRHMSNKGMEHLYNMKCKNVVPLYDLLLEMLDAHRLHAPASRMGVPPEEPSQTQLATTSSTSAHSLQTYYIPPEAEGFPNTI

Row | RBA [1] | RBA (Bos taurus) | RBA [2] | Effect [14] | SMILES | T/C (MCF7 [4]) | T/C (MCF7 [10]) | T/C (MCF7 [11]) | T/C (MDA-MB-231 [12]) | T/C (MDA-MB-231 [15]) | T/C (MCF7 [16]) | T/C (MDA-MB-231 [17]) | T/C (MDA-MB-231 [20]) | other results
1 | 0.2 | 0.01 | 0.16 |  | CC(=O)Oc1ccc2c(c1)CCn1c-2cc2ccc(OC(C)=O)cc21 |  |  |  |  |  |  |  |  | 
2 |  | < 0.01 | 2 |  | CC(=O)Oc1ccc2c(c1)CCn1c-2cc2cc(OC(C)=O)ccc21 |  |  |  |  |  |  |  |  | relative binding affinity (RBA) [3]: < 0.01
3 | < 0.01 | < 0.01 | 2.5 | 16.8 | CCC1Cn2c(cc3cc(OC(C)=O)ccc32)-c2ccc(OC(C)=O)cc21 (centres undefined) | 97% | 7% | 95% | 90% | 45% | 31% | 88% | 25% | Effect [5]: 46.1; inhibition [6]: 18.7%; Effect [7]: 21.5; Effect [8]: 44.1; inhibition [9]: 23.3%; Effect [13]: 42.5; inhibition [18]: 22.4%; Effect [19]: 24.1; Effect [21]: 42.7; Effect [22]: 50.9

Further lines, the compound ahead of its results:

Row | SMILES | RBA [1] | RBA (Bos taurus) | RBA [2] | Effect [14] | T/C (MCF7 [4]) | T/C (MCF7 [10]) | T/C (MCF7 [11]) | T/C (MDA-MB-231 [12]) | T/C (MDA-MB-231 [15]) | T/C (MCF7 [16]) | T/C (MDA-MB-231 [17]) | T/C (MDA-MB-231 [20]) | other results
4 | CC(=O)Oc1ccc2c(c1)CCn1c-2cc2cc(OC(C)=O)c(OC(C)=O)cc21 | < 0.01 |  | 0.01 |  |  |  |  |  |  |  |  |  | 
5 | CCC1Cc2cc(OC(C)=O)c(OC(C)=O)cc2-c2cc3cc(OC(C)=O)ccc3n21 (centres undefined) | < 0.01 | 0.04 | 2.9 | 21.2 | 39% | 3% | 11% | 35% | 51% | 22% | 62% | 38% | T/C (MCF7 [23]): 89%; inhibition [24]: 11.7%; T/C (MDA-MB-231 [25]): 100%; Effect [26]: 42.8; Effect [27]: 49.7; T/C (MCF7 [28]): 95%; Effect [29]: 55.8; inhibition [30]: 15.7%; T/C (MDA-MB-231 [31]): 77%
6 | CC(=O)Oc1ccc2c(c1)cc1n2CCc2cc(OC(C)=O)c(OC(C)=O)cc2-1 | < 0.01 | < 0.01 | 0.15 |  |  |  |  |  |  |  |  |  | 
